From PMC6662154 (ACS Central Science, 2019)
Where no end group is shown, it is not given here.

Columns and labels:
[1] = target: T1, PscE–PscG heterodimer (Pseudomonas aeruginosa, UniProt P95435); experiment: Fluorescence polarization competitive binding assay
T1 sequence (P95435 1-115): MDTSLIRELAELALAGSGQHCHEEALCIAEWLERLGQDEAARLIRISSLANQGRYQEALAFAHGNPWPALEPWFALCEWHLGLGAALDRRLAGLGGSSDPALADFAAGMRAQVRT
T1 sequence (Q9I317 1-67 partner): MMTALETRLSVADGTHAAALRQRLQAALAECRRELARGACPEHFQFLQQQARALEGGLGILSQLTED

[2] = system: J774A.1 cells infected with PAO1; experiment: LDH release assay, PAO1-infected macrophages; assay type: cell-based, mouse; conditions: different concentrations, MOI 8, 5 h
[3] = system: intracellular PAO1 in J774A.1 cells; experiment: Quantification of intracellular bacteria in macrophages; assay type: cell-based, Pseudomonas aeruginosa; conditions: different concentrations; gentamicin at 2 h postinfection
In short: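 J774A.1 cells were seeded at 5 × 10^4 per well, grown 24 h and switched to serum-free medium 1 h before infection with mid-exponential PAO1 at MOI 8. Cells were infected 2 h with test compound (0–100 μM, 2% DMSO), washed, and exposed to gentamicin (50 μg/mL) for 2 h. Lysates were plated for intracellular counts, normalised to mock-treated infected cells; mean ± SD, three experiments.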

[4] = system: PAO1 in the bronchoalveolar lavage; experiment: Bacterial burden in bronchoalveolar lavage of PAO1-infected mice; assay type: in vivo, mouse; conditions: single dose 100 μM at the time of infection; sampled 18 h postinfection
In short: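 Female 6-week-old C57BL/6J mice were lightly anaesthetised with inhaled sevoflurane and given PAO1 intranasally (1 × 10^7 CFU in 20 μL PBS). Test compound (100 μM, 1% DMSO) was given with the inoculum; PBS with 1% DMSO served as mock treatment. At 18 h the animals were killed. Lavage was plated for counts. Lungs were formalin-fixed, paraffin-embedded, H&E-stained and scored by degree of inflammation.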

[5] = system: secretion of ExoS by PAO1; experiment: Inhibition of T3SS-mediated effector secretion; assay type: cell-based, Pseudomonas aeruginosa; conditions: 100 μM; PAO1 grown under low-calcium conditions
In short: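 To induce the T3SS, overnight PAO1 was diluted to OD600 0.3 in LB containing 5 mM EGTA and 20 mM MgCl2, with test compound, then shaken gently 3–4 h to OD 1.5. Controls were LB with 2% DMSO, and EGTA/MgCl2 medium with 2% DMSO. Supernatant proteins were TCA-precipitated (10%, 2 h on ice). Secreted and total ExoS were immunoblotted and measured by densitometry as % secreted of total; mean ± SD, three experiments.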

[6] = target: T2, PscG (Pseudomonas aeruginosa, UniProt P95435 1-115); experiment: fluorescence polarisation
T2 sequence (looked up): T1 sequence (P95435 1-115)

[7] = target: T3, preformed PscE–PscG heterodimer (Pseudomonas aeruginosa, UniProt Q9I317 1-67; P95435 1-115); experiment: fluorescence polarisation
T3 sequence (looked up) 1: T1 sequence (Q9I317 1-67 partner)
T3 sequence (looked up) 2: T1 sequence (P95435 1-115)

[8] = target: T3, preformed PscE–PscG heterodimer; experiment: ITC
[9] = target: T3, preformed PscE–PscG heterodimer; experiment: fluorescence polarisation; remark: listed apart in the source

`CC(Oc1ccc(Cl)cc1Cl)C(=O)NCc1ccc2c(c1)OCO2` (stereo not drawn) [MBX-1641] was tested, and the “competition with FAM-PscF69–85 for PscE–PscG binding (result in words)” value (“competition” for short) [1] was “no effect”, the “inhibition of Pseudomonas-aeruginosa-induced cell lysis (LDH release), in words” value [2] was “inhibited” and the “inhibition of intracellular bacterial survival / proliferation of PAO1” value [3] was “inhibited”. The “bacterial burden in the bronchoalveolar lavage” value [4] was “reduced bacterial burden”.

`C[C@H]1COC2=C1C(=O)C(=O)c1c2ccc2c1CCCC2(C)C` [crpTSN, cryptotanshinone] was tested, and the “competition” value [1] was “inactive”, the “effect on secretion of ExoS” value [5] was “no inhibitory activity” and the “inhibition of Pseudomonas-aeruginosa-induced cell lysis (LDH release), in words” value [2] was “inactive”.

`Cc1coc2c1C(=O)C(=O)c1c-2ccc2c1CCCC2(C)C` [tanshinone 2A] was tested, and the “competition” value [1] was “inactive”.

B1: ^FAMPscF^69–85 (peptide, UniProt P95434 69-85, looked up)
peptide: TVTRALRDLMQGILQKI
modifications: also: fluorescein (FAM) label
B1 was tested, and the Kd [6] was 10800 nM and the Kd [7] was 52 nM.

B2: PscF^69–85 (peptide, UniProt P95434 69-85, looked up)
peptide: TVTRALRDLMQGILQKI
B2 gave a Kd [8] of 51.5 nM and an IC50 [9] of 4320 nM.
